Reference: ChEMBL document CHEMBL1152797, “Design and synthesis of 4-methoxyphenylacetic acid esters as 15-lipoxygenase inhibitors and SAR comparative studies of them” (Bioorg Med Chem, 2009)
Activity calls are given as the source filed them. The rule behind the calls is not given here.

Target: not listed separately
Assay: Inhibition of human recombinant 15-lipoxygenase a
Outline: (§1)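 Human recombinant 15-LO (a or b), expressed in E. coli, at 10 µg/mL final in 50 mM Tris–HCl, pH 7.2. Linoleic acid substrate at 134 µM final, 20 ± 1 °C, compounds in DMSO (1% final). Absorbance read at 234 nm over 60–120 s against an inhibitor-plus-substrate blank. Triplicates, at least six controls; IC50 interpolated linearly near 50% activity.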
`CCOC(=O)Cc1ccc(OC)cc1` showed an IC50 of 56.7 µM.
`CCCCCOC(=O)Cc1ccc(OC)cc1` gave an IC50 of 30.9 µM.

Target: not listed separately
Assay: Inhibition of human recombinant 15-lipoxygenase b
Outline: as §1
`CCOC(=O)Cc1ccc(OC)cc1` gave an IC50 of 63.2 µM.
Compound `CCCCCOC(=O)Cc1ccc(OC)cc1` has an IC50 of 11.7 µM.

Tested on: Glycine max
Assay: Inhibition of 15-lipoxygenase form soybean at 200 uM
For `COc1ccc2c(c1)CCC(=O)C2`, the Activity was “inactive”.
For `C=C1CCc2cc(OC)ccc2C1`, the Activity was “inactive”.

Target: not listed separately
Assay: Inhibition of 15-lipoxygenase form soybean
Design: species or system Glycine max
Work on `C=CCc1ccc(OC)c(OC)c1` [METHYLEUGENOL] yielded an IC50 of 96.1 µM.
With `C=C(CC)Cc1ccc(OC)cc1` the IC50 was 145 µM.
For `C=C(C)Cc1ccc(OC)cc1`, the IC50 was 137 µM.
In the case of `CCC(=O)Cc1ccc(OC)cc1`, the IC50 is reported as 33 µM.
Compound `COC(=O)Cc1ccc(OC)cc1` has an IC50 of 56.2 µM.
For `C=CCc1ccc(OC)cc1` [ESTRAGOLE], the IC50 was 64.1 µM.
`C=CCc1ccc(O)c(OC)c1` [EUGENOL] showed an IC50 of 38.2 µM.
Work on `CCOC(=O)Cc1ccc(OC)cc1` yielded an IC50 of 32 µM.
`CCCCCCOC(=O)Cc1ccc(OC)cc1` showed an IC50 of 35 µM.
Work on `COc1ccc(CC(=O)OC(C)(C)C)cc1` yielded an IC50 of 38.7 µM.
In the case of `COc1ccc(CC(=O)OC2CCCC2)cc1`, the IC50 is reported as 56.5 µM.
For `COc1ccc(CC(=O)OCC(C)C)cc1`, the IC50 was 88.1 µM.
`CCC(C)OC(=O)Cc1ccc(OC)cc1` (centres undefined) gave an IC50 of 35.7 µM.
Compound `CCCCOC(=O)Cc1ccc(OC)cc1` has an IC50 of 3.8 µM.
With `CCCCCOC(=O)Cc1ccc(OC)cc1` the IC50 was 1.9 µM.
`CCCOC(=O)Cc1ccc(OC)cc1` showed an IC50 of 11.6 µM.
`COc1ccc(CC(=O)OC2CCCCC2)cc1` showed an IC50 of 64 µM.
In the case of `COc1ccc(CC(=O)OC(C)C)cc1`, the IC50 is reported as 34.4 µM.
